Laboratory results from ChEMBL document CHEMBL4513216, “Probing the Open Global Health Chemical Diversity Library for Multistage-Active Starting Points for Next-Generation Antimalarials” (ACS Infect Dis, 2020).

assay: Toxicity liver stage against HepG2, at 10uM; assay type: cell-based; design: test concentration 10 uM, cell line HepG2-A16-CD81EGFP; conditions: human, HepG2-A16-CD81EGFP cells; read-out: INHIBITION
Procedure, shortened: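 Uninfected HepG2-A16-CD81EGFP cells, 3 × 10^3 per well, 1536-well, plated on prespotted compound at 10 μM final, parasite-free screening media added to match infected plates; puromycin 10 μM positive, DMSO 0.5% negative; run in parallel with 48 h PbLuc assay at 37 °C, 5% CO2; viability by CellTiter-Glo luminescence, normalized to controls.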

| Structure (SMILES) | cytotoxicity at 10 µM [%] |
| --- | --- |
| CC(=O)N1CC2(CCCC2)c2ccccc21 | 0.83 |
| COc1ccc(-c2cnc3c(c2)CN(C2CC2)C(=O)CCN3)cc1 | 4.09 |
| CCN1CC(C)(C)CN(C(=O)CCc2ccccc2)CC1=O | 0.305 |
| O=C(COc1ccccc1F)NCCC(O)c1ccco1 (stereo unspecified) | -4.18 |
| O=C(Nc1ccc2c(c1)OCO2)N1CCN(CCn2ccnc2)CC1 | -14.2 |
| COc1cccc(N2CC3(CCN(c4ccc(C)nn4)C3)CC2=O)c1 (stereo unspecified) | 6.62 |
| CCN(C)c1ncnc2c1CCN(C(=O)N1CCOCC1)CC2 | 0.223 |
| Cc1cc(C(=O)N2C[C@@H]3COC[C@]3(c3nnc(C)o3)C2)on1 | -0.505 |
| CC1=Nc2c(c(=O)[nH]n2C(C)C)C(c2ccccc2)S1 (stereo unspecified) | 5.53 |
| COc1ccc2nnc(CCCC(=O)NCCC3=CCCCC3)n2n1 | 2.73 |
| CCc1ccc(NC(=O)c2cnc(N3CCN(C)CC3)nc2C)cc1 | -15 |
| O=C1CC(c2ccco2)c2sc(C(=O)O)c(-c3ccccc3)c2N1 (stereo unspecified) | 19.1 |
| COCc1cncc2c1CCN(C(=O)c1ccc(C)o1)C2 | 0.388 |
| CC(C)NC(=O)[C@@H]1CCO[C@@H]2CCN(c3ncccn3)C[C@H]21 | -7.6 |
| COCCNC(=O)[C@@H]1CC[C@@H]2[C@@H](CCN2Cc2cnn(C)c2)O1 | -12.2 |
| O=C(c1ccncc1F)N1CCN(CC2CC2)c2ncccc2C1 | 6.48 |
| Cc1nn(C)cc1S(=O)(=O)N[C@@H]1CCC[C@@H](n2ccnc2)[C@@H]1O | 0.651 |
| CN1CCCCC1c1cncc(N2CCC(O)CC2)n1 (stereo unspecified) | 2.54 |
| CC(C)Cc1noc(CNc2ccccc2CC(=O)N(C)C)n1 | 0.489 |
| CCCC(C)(C)NC(=O)CCN1CCOC1=O | -8.94 |
| NC(=O)c1ccc(NC2CCOC3(CCCC3)C2)nn1 (stereo unspecified) | -3.13 |
| COC(=O)c1cc(CN2CCC(c3noc(C)n3)CC2)c(C)s1 | -7.12 |
| CNS(=O)(=O)c1ccccc1N1CCN(C(=O)NC(C)C)CC1 | 9.44 |

| Structure (SMILES) | cytotoxicity at 10 µM [%] |
| --- | --- |
| COc1c(NS(=O)(=O)c2cc(C)ccc2C)c(C)nn1C | 0.259 |
| Cc1nc(-c2nnc[nH]2)sc1C(=O)N1CCCC(C(F)(F)F)C1 (stereo unspecified) | 7.59 |
| Cc1cc(CN2CCN(C(=O)c3ccc(=O)n(C)c3)CC2)no1 | -8.07 |
| COC(=O)COc1nc(C(C)C)no1 | -6.22 |
| COc1cc(NC(=O)NC2CCCC2)ccc1N1CCOC1=O | -7.09 |
| CN(Cc1ccsc1)C(=O)c1cc(S(=O)(=O)N(C)C)ccc1Cl | 15 |
| CCC(=O)NCC(=O)NCC(C)(C)c1cccc(Br)c1 | -2.32 |
| Cc1nn(C(C)C)c(C)c1NC(=O)c1cccnc1 | -1.57 |
| Cc1nc(C)n(CC2CN(CCCc3ccccc3)CCO2)n1 (stereo unspecified) | 2.89 |
| O=C(c1ccc(-n2ccnc2)nn1)N1CCCC1CCc1ccccc1 (stereo unspecified) | 8.57 |
| CCc1nnc2ccc(NCC3(N4CCCCC4)CCOCC3)nn12 | -8.39 |
| CC1C(=O)Nc2cccnc2N1S(=O)(=O)c1ccc(C#N)c(Cl)c1 (stereo unspecified) | -6.75 |
| CN1CCCN(C(=O)c2cccn2-c2ccc3c(c2)OCCO3)CC1 | 1.03 |
| CC(c1nc(C(C)(C)C)no1)S(=O)(=O)CC(=O)N(C)C (stereo unspecified) | -0.0515 |
| CN(C)C(=O)C1CN(Cc2ccc(C#N)cc2)c2ccccc2O1 (stereo unspecified) | 6.47 |
| O=C(Cc1cccs1)NC1(C(=O)NCC2CC2)CCCC1 | 4.19 |
| COc1c(C)cnc(CN(C)C2CCN(C3CCOCC3)CC2)c1C | -17.7 |
| Cc1cccc(OCc2nnc(SCC3CCCN(C)C3)o2)c1 (stereo unspecified) | -2.8 |
| CNS(=O)(=O)c1ccc(C(=O)NC2CCOc3ccccc32)o1 (stereo unspecified) | -9.26 |
| Cc1cccc(OCCC(=O)N(C)CCNS(C)(=O)=O)c1C | 3.35 |
| CS(=O)(=O)NCc1cc(-c2cc(F)cc(F)c2)nc(N2CCCC2)n1 | -1.53 |
| Cc1cc(C2CCCN2C(=O)CN2CC3(CCNCC3)OC2=O)on1 (stereo unspecified) | 16.4 |
| CCC[C@H]1CN(S(=O)(=O)c2ccc(Cl)cc2)C[C@@H]1NC(C)=O | -12.4 |

| Structure (SMILES) | cytotoxicity at 10 µM [%] |
| --- | --- |
| CCn1nc(CC(C)C)cc1C(=O)NCCS(=O)(=O)N(C)C | 11.2 |
| CC(C)(C)c1ccn(C2(C(=O)O)CCN(c3ncccc3C#N)CC2)n1 | -7.6 |
| CS(=O)(=O)N1CCC(c2nccn2Cc2ccccn2)CC1 | -14.6 |
| Cc1nn(C)c(C)c1CN1CCCC(c2ccc(C(=O)O)cc2)C1 (stereo unspecified) | -8.82 |
| c1ccc(CCN2CCN(C3CCOC4(CCOCC4)C3)CC2)nc1 (stereo unspecified) | 2.1 |
| O=C(c1ncc[nH]1)N1CCC(n2cc(-c3ccccn3)nn2)CC1 | 4.95 |
| CC(C)c1nccc(CN(C)Cc2cccc(-n3cccn3)c2)n1 | -2.44 |
| CC(C)[C@@H]1CN(C(=O)CN(C)Cc2ccc(F)cc2)C[C@H]1C(=O)O | 1.74 |
| CS(=O)(=O)Cc1nc(CCc2ccccc2)nn1-c1ccccn1 | 3.36 |
| CCCN(CC)Cc1ccc(C(=O)NCC2COCCO2)c(=O)[nH]1 (stereo unspecified) | 4.78 |
| Cc1nonc1OCCNc1ncnc2sc3c(c12)CCNC3 | -1.69 |
| Cc1n[nH]c(CCC(=O)N2CCOC(Cc3ccccc3)C2)c1C (stereo unspecified) | -44.1 |
| CCc1cnc(N)nc1NCCCN1CCCCC1CO (stereo unspecified) | -0.0414 |
| COCCn1ccnc1C1CCN(C(=O)CSc2nnc(C)s2)CC1 | 5.4 |
| Cc1ccc2[nH]c(C(=O)NCCCn3ccnn3)c(C)c2c1 | 5.36 |
| COc1cc(F)ccc1-c1ncccc1NC(=O)C(C)C | 1.23 |
| Cc1n[nH]c(C)c1-c1cc(-c2ccc[nH]2)nc(N)c1C#N | 12.4 |
| Cc1nn(C)cc1CNC(=O)c1cn(CCC2CCCCN2)nn1 (stereo unspecified) | -6.15 |
| Cc1cc(C[C@@H]2COC[C@@H]2NC(=O)CN2CCCC2)on1 | -30.2 |
| COCc1cc(NCc2cc(F)ccc2F)n2nccc2n1 | -2.32 |
| O=C(CCNC(=O)C1CCCC1)NCc1ccccc1Cn1ccnc1 | -2.74 |
| Cn1ccnc1CN1CCN(CCOc2ccccc2F)CC1 | -10.9 |
| O=C(NCCC1=CCCCC1)Nc1cc(C(F)(F)F)c[nH]c1=O | -8.39 |

| Structure (SMILES) | cytotoxicity at 10 µM [%] |
| --- | --- |
| CC(C)c1nc2c(n1C)CCN(Cc1nc(-c3ccco3)no1)C2 | -0.403 |
| CC(NC(=O)CCCC(=O)c1cccs1)c1nnc2n1CCC2 (stereo unspecified) | -10.2 |
| Cc1cnn(CCNCc2nc(CNC(=O)c3ccccc3)no2)c1 | -5.92 |
| CC(C)c1nc2c(n1C)CCN(Cc1cccc(OCC(N)=O)c1)C2 | -7.24 |
| CCn1cc(CN2CCCN(C(=O)c3sc(C)nc3C)CC2)cn1 | -14.4 |
| Cc1ccc(-c2nc(CNCC3CN(C)CCO3)co2)c(C)c1 (stereo unspecified) | -16.4 |
| CCc1ccc(CNC(=O)N2CCN(Cc3cc(C)on3)CC2)s1 | -7.03 |
| CCc1[nH]ncc1C(=O)N1CCCC(n2ccnc2C)C1 (stereo unspecified) | -10.5 |
| CN(Cc1nnc(C2CC2)n1C)C1CCN(CCc2cnn(C)c2)C1 (stereo unspecified) | -4.02 |
| COc1ccc(CC(=O)N2CCCC(n3cc(C)cn3)C2)c(OC)c1 (stereo unspecified) | -8.66 |
| Cc1nc(CC(=O)N2CCCCC2Cn2cccn2)cs1 (stereo unspecified) | -1.55 |
| CC(NC(=O)N(C)CCOc1ccccc1F)c1nncn1C (stereo unspecified) | -9.92 |
| Cc1nccc(C(=O)N2CCCC2c2c(C)nn(C)c2C)n1 (stereo unspecified) | -2.42 |
| Cc1ccccc1CNC(C)c1ccc(OCC(=O)NC2CC2)cc1 (stereo unspecified) | -6.97 |
| Cc1cc(C)n(C2CN(CC(=O)NC3CCS(=O)(=O)C3)C2)n1 (stereo unspecified) | -9.41 |
| Cc1nn(C)c(C)c1C1CCCN1CC(=O)NCc1ccco1 (stereo unspecified) | -12.4 |
| O=C(COCCc1ccccc1)N1CCCC(n2cncn2)C1 (stereo unspecified) | -27.8 |
| CN(Cc1ccccn1)C1CCCN(c2cccnn2)C1 (stereo unspecified) | -13.4 |
| COc1cc(C(=O)N2CCCC(CNS(C)(=O)=O)C2)ccc1C (stereo unspecified) | -21.6 |
| Cc1nn(C)c(C)c1CC(=O)N1CCCC(n2cccn2)C1 (stereo unspecified) | -13.7 |
| Cc1noc(C2CCN(C(=O)c3ccc(N(C)C)nc3)CC2)n1 | -5.95 |
| Cc1noc(C2CCN(C(=O)CN(C)c3ccc(Cl)cn3)CC2)n1 | -6.98 |
| CC(Cn1ccnc1)NC(=O)NCCNC(=O)C(C)C (stereo unspecified) | -3.51 |

| Structure (SMILES) | cytotoxicity at 10 µM [%] |
| --- | --- |
| N#Cc1cn(C2CC2)c(=O)n(CC(O)c2ccc(OC(F)F)cc2)c1=O (stereo unspecified) | -2.22 |
| CS(=O)(=O)N1CCCCCC1C1CCN(c2ncccn2)CC1 (stereo unspecified) | -7.98 |
| CC(NC(=O)N1CCCN(Cc2cccs2)CC1)c1cccnc1 (stereo unspecified) | -8.83 |
| Cc1csc(C2CCCN(C(=O)c3cc(Cl)c[nH]3)C2)n1 (stereo unspecified) | -8.21 |
| c1ccc(CCNC2CCc3ncnn3C2)nc1 (stereo unspecified) | -4.03 |
| CC1(C(=O)N2CCOCC2)CNCCO1 (stereo unspecified) | 1.2 |
| Cc1ncc2c(n1)C1(CCN(C(=O)C3CC3)CC1)OCC2 | 6.02 |
| Cc1ccc(CN(Cc2ccncc2)C2CC(C)(C)NC(C)(C)C2)o1 | -12.3 |
| COCCC(=O)N1CCN(CC(C)C)c2nc(C)ccc2C1 | 11.3 |
| CC(C)NC(=O)[C@H]1C[C@@H]2[C@@H](C1)OCCN2Cc1ccco1 | 4.08 |
| N#Cc1ccc(C(=O)N2CCn3c(Cn4cccn4)cnc3C2)cc1 | 3.09 |
| Cn1cc(CN2C[C@@H]3CN(Cc4ccoc4)CCO[C@@H]3C2)cn1 | 6.97 |
| O=C1C(NCc2ccc3c(c2)CCO3)CCN1Cc1ccccc1 (stereo unspecified) | 6.39 |
| Fc1ccc(CN2CCOCC3(CCN(Cc4nccs4)C3)C2)cc1 (stereo unspecified) | 4.23 |
| O=C1CC[C@H]2[C@H](CCN2C(=O)C2CCOCC2)N1Cc1ccncc1 | -2.7 |
| O=C(N1CCCO1)[C@]12COC[C@H]1CN(Cc1nccs1)C2 | 9.31 |
| Cc1ncc2c(c1C(=O)O)CCN(c1ncc(F)cn1)C2 | -2.19 |
| COC(=O)c1cc(OCC2CCC2)cc(C(=O)NC2CCC(O)CC2)c1 (stereo unspecified) | -14.2 |
| CNc1nc(C(=O)N2C[C@@H]3CC[C@H]2CN(S(C)(=O)=O)C3)cs1 | 0.977 |
